Results as given in ChEMBL document CHEMBL4422614 (Eur J Med Chem, 2019).
Each block holds one molecule with its values, some of them ahead of it. Calls of active or inactive are those of the source. The calls are words filed in the database; no cut-off is given here.

Assays:
[1] = target: 3',5'-cyclic-AMP phosphodiesterase 4D (Homo sapiens, UniProt Q08499); assay: Inhibition of human PDE4D2 (86 to 413 residues) catalytic domain using [3H]-cAMP as substrate after 15 mins by liquid scintillation counting method
3',5'-cyclic-AMP phosphodiesterase 4D, sequence (Q08499 whole entry, the tested form may be a part): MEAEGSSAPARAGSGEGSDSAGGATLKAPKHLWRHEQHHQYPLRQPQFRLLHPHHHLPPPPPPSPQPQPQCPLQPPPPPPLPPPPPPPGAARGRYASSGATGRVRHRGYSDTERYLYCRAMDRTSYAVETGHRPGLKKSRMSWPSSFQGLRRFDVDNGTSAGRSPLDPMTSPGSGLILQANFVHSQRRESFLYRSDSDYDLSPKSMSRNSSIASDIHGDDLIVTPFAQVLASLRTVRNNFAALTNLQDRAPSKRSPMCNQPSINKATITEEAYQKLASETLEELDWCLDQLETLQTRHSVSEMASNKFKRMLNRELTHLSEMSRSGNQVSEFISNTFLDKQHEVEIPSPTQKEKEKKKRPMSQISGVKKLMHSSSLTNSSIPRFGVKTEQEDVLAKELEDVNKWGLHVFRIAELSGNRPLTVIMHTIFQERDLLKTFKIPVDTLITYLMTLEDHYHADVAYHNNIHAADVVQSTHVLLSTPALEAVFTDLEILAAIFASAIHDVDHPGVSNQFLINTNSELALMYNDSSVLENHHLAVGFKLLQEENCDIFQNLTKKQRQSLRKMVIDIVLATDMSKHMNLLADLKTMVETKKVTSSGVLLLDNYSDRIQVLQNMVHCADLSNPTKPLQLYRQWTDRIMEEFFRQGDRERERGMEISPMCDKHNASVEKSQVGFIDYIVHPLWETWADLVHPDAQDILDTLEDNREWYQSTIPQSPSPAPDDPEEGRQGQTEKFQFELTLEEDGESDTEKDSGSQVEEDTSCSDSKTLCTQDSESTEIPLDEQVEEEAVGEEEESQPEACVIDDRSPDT

[2] = Antioxidant activity assessed as trolox equivalent of AAPH-induced radical scavenging activity at 10 to 20 uM preincubated for 10 mins followed by AAPH addition measured every minute for 120 mins by ORAC fluorescein assay; format: functional
Procedure, shortened: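 ORAC values are expressed as trolox equivalents, mean ± SD of three independent experiments.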

[3] = Drug metabolism in Sprague-Dawley rat liver microsomes assessed as metabolic rate up to 180 mins in presence of NADPH by UV-based LC-MS/MS analysis; format: ADME, Microsome; details: 3 h
[4] = in vitro; details: Sprague-Dawley, rat
[5] = test system: SH-SY5Y; assay: Cytotoxicity against human SH-SY5Y cells assessed as effect on cell viability at 10 uM after 24 hrs by MTT assay; format: cell-based
Procedure, shortened: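 SH-SY5Y viability was measured by MTT after exposure to compounds at 10 µM. Results are percent of vehicle control from three independent experiments.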

[6] = Metal chelating activity assessed as inhibition of Cu2+-induced amyloid beta (1 to 42 residues) aggregation at 25 uM after 24 hrs by thioflavin-T fluorescence assay (reference value: 156%); set-up: scale not given: the % may be the effect or the level left
Procedure, shortened: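 Aβ1-42 was incubated with Cu(II) (CuSO4) with or without compound, and thioflavin T fluorescence was read. The Aβ-alone signal was set as 100%. Mean ± SD of three independent experiments.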

[7] = in vitro; details: PAMPA
[8] = Metal chelating activity of the compound assessed as formation of cupric-compound complex at 50 uM after 30 mins by UV-vis spectrophotometric analysis
Procedure, shortened: (§1)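 UV-vis absorption spectra of compound (50 µM) were recorded in HEPES buffer alone and with 50 µM CuSO4, ZnCl2, FeSO4 or FeCl3, and spectral changes were assessed.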

[9] = Metal chelating activity of the compound assessed as formation of zinc-compound complex at 50 uM after 30 mins by UV-vis spectrophotometric analysis; procedure, shortened: as §1
[10] = Metal chelating activity of the compound assessed as formation of ferric-compound complex at 50 uM after 30 mins by UV-vis spectrophotometric analysis; procedure, shortened: as §1
[11] = Metal chelating activity of the compound assessed as formation of ferrous-compound complex at 50 uM after 30 mins by UV-vis spectrophotometric analysis; procedure, shortened: as §1
[12] = Metal chelating activity assessed as inhibition of Cu(II)-induced amyloid beta (1 to 42 residues) aggregation at 25 uM after 24 hrs by thioflavin-T fluorescence assay (reference value: 156%); set-up: scale not given: the % may be the effect or the level left
Procedure, shortened: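 Aβ1-42 was incubated with CuSO4 with or without compound, and thioflavin T fluorescence was read. Fluorescence is given as percent of Aβ alone, as mean ± SD of three independent experiments.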

[13] = Metal chelating activity assessed as inhibition of Cu(II)/ascorbate-induced ROS production by measuring […] level at 10 uM by fluorescence assay
Procedure, shortened: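 A Cu-ascorbate redox system in PBS (pH 7.4) at 37 °C, with Cu(II) 5 µM, ascorbate 150 µM and coumarin-3-carboxylic acid 50 µM as the hydroxyl radical trap. Compound was pre-incubated 10 min before ascorbate was added. Fluorescence of 7-hydroxy-CCA (ex 395, em 450 nm) was read every 30 s for 15 min.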

[14] = Acute Toxicity in C57BL/6 mouse assessed as mouse mortality up to 2000 mg/kg, ig measured over 14 days; format: organism-based; details: in vivo, po, 336 h
Procedure, shortened: (§2)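 Mice given a single intragastric dose of test compound at various dosages, then observed for 14 days for death and abnormal behaviour. On day 14, animals were sacrificed and heart, liver, lungs and kidneys examined.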

[15] = Acute Toxicity in C57BL/6 mouse assessed as abnormal behavior up to 2000 mg/kg, ig measured over 14 days; format: organism-based; details: in vivo, po, 336 h; procedure, shortened: as §2
[16] = Acute Toxicity in C57BL/6 mouse up to 2000 mg/kg, ig measured every 14 days; format: organism-based; details: in vivo, po, 336 h; procedure, shortened: as §2
[17] = Hepatotoxicity in C57BL/6 mouse assessed as abnormal changes up to 2000 mg/kg, ig after 14 days by microscopic analysis; format: toxicity, organism-based; details: in vivo, po, 336 h; procedure, shortened: as §2
[18] = Hepatotoxicity in C57BL/6 mouse assessed as tissue damage up to 2000 mg/kg, ig after 14 days by microscopic analysis; format: toxicity, organism-based; details: in vivo, po, 336 h; procedure, shortened: as §2
[19] = Cardiotoxicity in C57BL/6 mouse assessed as abnormal changes up to 2000 mg/kg, ig after 14 days by microscopic analysis; format: toxicity, organism-based; details: in vivo, po, 336 h; procedure, shortened: as §2
[20] = Cardiotoxicity in C57BL/6 mouse assessed as tissue damage up to 2000 mg/kg, ig after 14 days by microscopic analysis; format: toxicity, organism-based; details: in vivo, po, 336 h; procedure, shortened: as §2
[21] = Nephrotoxicity in C57BL/6 mouse assessed as abnormal changes up to 2000 mg/kg, ig after 14 days by microscopic analysis; format: toxicity, organism-based; details: in vivo, po, 336 h; procedure, shortened: as §2
[22] = Nephrotoxicity in C57BL/6 mouse assessed as tissue damage up to 2000 mg/kg, ig after 14 days by microscopic analysis; format: toxicity, organism-based; details: in vivo, po, 336 h; procedure, shortened: as §2
[23] = Acute Toxicity in C57BL/6 mouse lung assessed as abnormal changes up to 2000 mg/kg, ig after 14 days by microscopic analysis; format: organism-based; details: in vivo, po, 336 h; procedure, shortened: as §2
[24] = Acute Toxicity in C57BL/6 mouse lung assessed as tissue damage up to 2000 mg/kg, ig after 14 days by microscopic analysis; format: organism-based; details: in vivo, po, 336 h; procedure, shortened: as §2
[25] = test system: Mus musculus; assay: Cognition enhancement activity in amyloid beta (25 to 35 residues) induced C57BL/6J mouse model of Alzheimer's disease assessed as decrease in escape latancy at 30 mg/kg/day, ig administered for 26 consecutive days by Morris water maze test; format: functional, organism-based
Procedure, shortened: (§3)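 Mice were randomized into 7 groups. All except sham got an ICV injection of Aβ25-35 (3 nmol); sham got the same volume of saline ICV. Dosing was intragastric daily for 26 days, with 0.5% CMC-Na as vehicle for sham and model. Body weight, diarrhea and emesis-like behavior were monitored.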

[26] = Toxicity in amyloid beta (25 to 35 residues) induced C57BL/6J mouse model of Alzheimer's disease assessed as loss of body weight at 30 mg/kg/day, ig administered for 26 consecutive days; format: organism-based; details: in vivo, po; procedure, shortened: as §3
[27] = Toxicity in amyloid beta (25 to 35 residues) induced C57BL/6J mouse model of Alzheimer's disease assessed as diarrhea at 30 mg/kg/day, ig administered for 26 consecutive days; format: organism-based; details: in vivo, po; procedure, shortened: as §3
[28] = Toxicity in amyloid beta (25 to 35 residues) induced C57BL/6J mouse model of Alzheimer's disease assessed as emesis at 30 mg/kg/day, ig administered for 26 consecutive days; format: organism-based; details: in vivo, po; procedure, shortened: as §3
[29] = test system: Mus musculus; assay: Cognition enhancement activity in amyloid beta (25 to 35 residues) induced C57BL/6J mouse model of Alzheimer's disease assessed as swimming speed at 4 mg/kg/day, ig administered for 26 consecutive days by Morris water maze test (reference value: 15.6 +/- 2.4 cm/sec); format: functional; procedure, shortened: as §3
[30] = test system: Mus musculus; assay: Cognition enhancement activity in amyloid beta (25 to 35 residues) induced C57BL/6J mouse model of Alzheimer's disease assessed as increase in number of virtual platform crossing at 30 mg/kg/day, ig administered for 26 consecutive days by Morris water maze test; format: functional, organism-based; procedure, shortened: as §3
[31] = test system: Mus musculus; assay: Cognition enhancement activity in amyloid beta (25 to 35 residues) induced C57BL/6J mouse model of Alzheimer's disease assessed as swimming path length in virtual platform at 30 mg/kg/day, ig administered for 26 consecutive days by Morris water maze test (10.2 +/- 3.2 cm); format: functional; procedure, shortened: as §3
[32] = test system: Mus musculus; assay: Cognition enhancement activity in amyloid beta (25 to 35 residues) induced C57BL/6J mouse model of Alzheimer's disease assessed as swimming time in effective region at 30 mg/kg/day, ig administered for 26 consecutive days by Morris water maze test (4.3 +/- 1.3 sec); format: functional; procedure, shortened: as §3
[33] = test system: Mus musculus; assay: (§4) Neuroprotection in C57BL/6J mouse model of amyloid beta (25 to 35 residues) induced Alzheimer's disease assessed as reduction in ratio of apoptotic neuron in CA1 hippocampus region at 30 mg/kg/day, ig administered for 26 consecutive days by hematoxylin and eosin staining-based light microscopic analysis (reference value: 40.6 +/- 12.5%); format: ADME, organism-based; set-up: scale not given: the % may be the effect or the level left; details: in vivo, po
Procedure, shortened: (§5)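 Hippocampal CA1, CA3 and DG neurons were stained with H&E after the Aβ25-35 ICV model and 26-day intragastric dosing. Denatured cell index = denatured cells/total cells, n = 5. Values are mean ± SD, two-way ANOVA versus model.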

[34] = test system: Mus musculus; assay: as §4, with “in” for “in C57BL/6J mouse model of”, “induced C57BL/6J mouse model of” for “induced”, “CA3” for “CA1”, “80.2” for “40.6”, “8.6%)” for “12.5%)”; format: ADME, organism-based; set-up: scale not given: the % may be the effect or the level left; details: in vivo, po; procedure, shortened: as §5
[35] = test system: Mus musculus; assay: as §4, with “in” for “in C57BL/6J mouse model of”, “induced C57BL/6J mouse model of” for “induced”, “DG” for “CA1”, “55.8” for “40.6”, “7.2%)” for “12.5%)”; format: ADME, organism-based; set-up: scale not given: the % may be the effect or the level left; details: in vivo, po; procedure, shortened: as §5
[36] = Metal chelating activity assessed as inhibition of Cu(II)-induced amyloid beta (1 to 42 residues) aggregation at 25 uM after 24 hrs by TEM assay
Procedure, shortened: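 Samples were prepared as for the ThT assay. 10 µL aliquots were applied to carbon-coated copper grids for 2 min, then stained with 3% phosphotungstic acid for 2 min and imaged by transmission electron microscopy.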

Structure (SMILES): COc1ccc(NC(=O)c2ccc3c(Cl)cc(Cl)c(O)c3n2)cc1OC1CCCC1
IC50 [1]: 6.78 µM
Activity [2]: 1.29 equiv

Structure (SMILES): COc1ccc(NC(=O)c2ccc3cccc(O)c3n2)cc1OC1CCCC1
IC50 [1]: 4.15 µM
Activity [2]: 1.98 equiv

Structure (SMILES): COc1ccc(NC(=O)c2ccc3cccc(O)c3n2)cc1OC
IC50 [1]: 4.32 µM
Activity [2]: 1.03 equiv

Structure (SMILES): COc1cc2c(cc1OC)C(=O)C(CC1CCN(Cc3ccccc3)CC1)C2 (stereo not drawn) [DONEPEZIL]
K [3]: 0.00917 min⁻¹
half-life ([4]; microsomes): 1.26 h

Structure (SMILES): COc1ccc(C(=O)Nc2ccc(O)c3ncccc23)cc1OC1CCCC1.Cl
IC50 [1]: 0.492 µM
Activity [2]: 0.63 equiv
Activity [8]: Active
Activity [9]: Active
Activity [10]: Active
Activity [11]: Active
Activity [5]: Non-Toxic
Activity [6]: 51%
Activity [12]: 46%
Activity [13]: Active
Activity [14]: Non-Toxic
Activity [15]: Non-Toxic
Activity [16]: Non-Toxic
Activity [17]: Non-Toxic
Activity [18]: Non-Toxic
Activity [19]: Non-Toxic
Activity [20]: Non-Toxic
Activity [21]: Non-Toxic
Activity [22]: Non-Toxic
Activity [23]: Non-Toxic
Activity [24]: Non-Toxic
Activity [25]: Active
Activity [26]: Non-Toxic
Activity [27]: Non-Toxic
Activity [28]: Non-Toxic
Activity [29]: 15.3 cm/s
Activity [30]: Active
Activity [31]: 18 cm
Time [32]: 6.1 s
Activity [33]: 13.8%
Activity [34]: 37.1%
Activity [35]: 26.8%
K [3]: 0.0134 min⁻¹
Activity [36]: Active
Papp at 10 h, 100 ug/ml [7]: 5.9 ×10⁻⁶ cm/s
half-life ([4]; liver microsomes): 0.862 h

Structure (SMILES): COc1ccc(NC(=O)c2ccc3c(Cl)cc(Cl)c(O)c3n2)cc1OC
IC50 [1]: 8.07 µM
Activity [2]: 1.05 equiv

Now from value to molecule, other results behind:

IC50 [1]: 3.83 µM
Activity [6]: 82%
Structure (SMILES): Cl.O=C(Nc1cc(Cl)c(O)c2ncccc12)c1ccc(OC(F)F)c(OCC2CC2)c1
Activity [2]: 0.74 equiv
Activity [5]: Toxic

IC50 [1]: 0.426 µM
Papp at 10 h, 100 ug/ml [7]: 7.05 ×10⁻⁶ cm/s
Structure (SMILES): Cl.O=C(Nc1cc(I)c(O)c2ncccc12)c1ccc(OC(F)F)c(OCC2CC2)c1
Activity [2]: 0.69 equiv
